The record followed here is ChEMBL document CHEMBL1149633, “Protection from endotoxic shock by EVK-203, a novel alkylpolyamine sequestrant of lipopolysaccharide” (Bioorg Med Chem, 2007).

The source made the active and inactive calls. The calls are words filed in the database; no cut-off is given here.

For data set [1], the system named is HEK293. Nature of the data set: Inhibition of LPS-induced NF-kappaB induction in HEK293 cells co-transfected with TLR4, CD14 and MD2. The data set is classed as functional, cell-based. Particulars: Homo sapiens. In outline:
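HEK293 cells stably expressing TLR4, CD14, MD2 and an NF-κB/AP-1-driven secreted alkaline phosphatase reporter. Plated at ~10^5 cells/ml and grown to confluency. Stimulated with 10 ng/ml E. coli O111:B4 LPS plus serially diluted compound, then incubated overnight. seAP in the supernatant was read by chromogen at 620 nm.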

The target of data set [2] is T1, MAP kinase p38 (Homo sapiens) (UniProt O15264+Q15759+Q16539+P53778). The data set can be described thus: Inhibition of p38MAPK phosphorylation in TNF-alpha-induced human whole blood neutrophils. The data set is classed as protein assay.
Data set [3] can be described thus: Binding affinity to LPS by BODIPY-TR-cadaverine displacement assay. Summed up:
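Fluorescence displacement of BODIPY-TR-cadaverine (5 μM) bound to E. coli O111:B4 smooth LPS (50 μg/ml), both in the mixture added to the wells. Compound serially diluted two-fold in 50 mM Tris pH 7.4 […], quadruplicates. Ex 580/em 620 nm at 25 °C. ED50 is the dose that displaces 50% of bound probe, taken from a four-parameter logistic fit.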

For data set [4], the species on record is Mus musculus. Nature of the data set: Prevention of LPS-induced lethality in D-galactosamine-primed CF1 mouse model of lethal endotoxic shock. The format is functional, organism-based.
Data set [5] deals with T1, MAP kinase p38 (Homo sapiens). The data set can be described thus: Inhibition of p38MAPK phosphorylation in LPS-induced human whole blood neutrophils. The format is tissue-based.
The target is the same in data set [6]. The data set can be described thus: Inhibition of TNFalpha induced p38MAPK phosphorylation in human whole blood neutrophils. The format is tissue-based.
The subject of data set [7] is Blood. The data set can be described thus: Inhibition of LPS-induced TNFalpha production in human whole blood. The data set is classed as functional, tissue-based. Summed up:
(§1)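 EDTA-anticoagulated fresh whole blood from healthy human volunteers, mixed with an equal volume of 20 ng/ml E. coli O111:B4 LPS. Graded compound, diluted in saline, added at the same time. Incubated 4 h. TNF-α, IL-6 and IL-8 were quantified by multiplexed flow-cytometric bead array against recombinant standard curves.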

In data set [8] the test system is Mus musculus. Nature of the data set: Toxicity in mouse at 40 mg/kg, sc after 5 days. The format is organism-based. More on the design: dose 40 mg/kg, route subcutaneous. Particulars: in vivo, 120 h. Summed up: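 Female CF-1 mice were given 40 mg/kg s.c. in the lower flank daily for 5 days (200 mg/kg total), in 0.2 ml isotonic saline with human serum albumin at 66 mg/ml. They were monitored for external signs, and nephro- and hepatotoxicity were assessed by clinical chemistry on Day 6.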

The subject of data set [9] is Mus musculus. The data set can be described thus: Inhibition of LPS-induced plasma IL6 level in sc dosed mouse pretreated 1 hr before LPS challenge by CBA assay. The data set is classed as functional, organism-based. Summed up:
(§2)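 Female outbred CF-1 mice (9–11 weeks, 22–28 g), 5 per group. Graded compound or vehicle given s.c. at −1 h, then 200 ng LPS in saline i.p. at 0 h. Terminal cardiac-puncture blood taken under halothane at 1, 2 and 3 h. Plasma cytokines measured by mouse inflammation bead array.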

For data set [10], the system named is Blood. The data set can be described thus: Inhibition of LPS-induced IL8 production in human whole blood. The format is functional, tissue-based. Summed up: as §1
Data set [11] deals with Mus musculus. The data set can be described thus: Inhibition of LPS-induced plasma TNFalpha level in sc dosed mouse pretreated 1 hr before LPS challenge by CBA assay. The data set is classed as functional, organism-based. Summed up:
as §2

Data set [12] deals with Mus musculus. The data set can be described thus: Inhibition of LPS-induced plasma MCP1 level in sc dosed mouse pretreated 1 hr before LPS challenge by CBA assay. The format is functional, organism-based. In outline: as §2
Data set [13] is filed under the species Mus musculus. Nature of the data set: Prevention of TNFalpha induced lethality in CF1 mouse. The data set is classed as functional, organism-based. In outline:
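Mice were challenged with 100 ng/animal of recombinant murine TNF-α, and lethality was assessed.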

For data set [14], the system named is J774.A1. The data set can be described thus: Inhibition of nitric oxide production in LPS-stimulated mouse J774A.1 cells. The format is functional, cell-based. In outline:
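J774A.1 cells in RPMI-1640 with 10% FBS and 200 μg/ml L-arginine, 37 °C, 5% CO2. Plated at ~10^5 cells/ml, grown to confluency, then given 10 ng/ml E. coli O111:B4 LPS together with serially diluted compound for 16 h. Nitrite measured with Griess reagent (15 min, RT, dark) at 535 nm against a sodium nitrite standard curve.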

Data set [15] has as its system Blood. Nature of the data set: Inhibition of LPS-induced IL6 production in human whole blood. The data set is classed as functional, tissue-based. In outline: as §1
Data set [16] concerns Mus musculus. The data set can be described thus: Prevention of LPS-induced lethality in D-galactosamine-primed CF1 mouse model of lethal endotoxic shock at 8 mg/kg, sc administered concurrently to LPS administration. The format is functional, organism-based. Further details: dose 8 mg/kg. In outline:
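D-galactosamine-sensitized female CF-1 mice received 8 mg/kg s.c. at different times before or after i.p. LPS (200 ng/animal, 2× LD100, given at 0 h), including concurrent dosing. Survival recorded.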

T1 sequence (P53778 whole entry, looked up, chain 1 of 4): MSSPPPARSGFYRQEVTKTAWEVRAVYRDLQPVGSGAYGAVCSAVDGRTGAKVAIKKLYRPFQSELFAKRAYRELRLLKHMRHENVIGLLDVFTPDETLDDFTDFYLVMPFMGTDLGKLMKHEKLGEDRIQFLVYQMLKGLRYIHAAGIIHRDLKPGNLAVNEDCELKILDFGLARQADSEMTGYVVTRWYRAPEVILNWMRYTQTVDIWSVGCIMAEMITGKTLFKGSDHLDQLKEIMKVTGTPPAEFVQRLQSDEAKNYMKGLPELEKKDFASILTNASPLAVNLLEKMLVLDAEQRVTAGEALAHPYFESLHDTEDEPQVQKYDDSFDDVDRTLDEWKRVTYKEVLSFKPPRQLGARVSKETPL
T1 sequence (Q16539 whole entry, looked up, chain 2 of 4): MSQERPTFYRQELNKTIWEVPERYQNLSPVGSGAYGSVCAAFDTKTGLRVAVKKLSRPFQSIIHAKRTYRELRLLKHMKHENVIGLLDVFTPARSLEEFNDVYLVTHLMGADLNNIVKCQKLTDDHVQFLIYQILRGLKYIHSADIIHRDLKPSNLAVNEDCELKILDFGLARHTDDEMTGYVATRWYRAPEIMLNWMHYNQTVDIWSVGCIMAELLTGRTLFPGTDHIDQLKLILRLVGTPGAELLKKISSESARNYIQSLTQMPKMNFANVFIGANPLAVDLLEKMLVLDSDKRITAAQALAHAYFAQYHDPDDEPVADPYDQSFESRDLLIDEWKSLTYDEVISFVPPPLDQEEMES
T1 sequence (Q15759 whole entry, looked up, chain 3 of 4): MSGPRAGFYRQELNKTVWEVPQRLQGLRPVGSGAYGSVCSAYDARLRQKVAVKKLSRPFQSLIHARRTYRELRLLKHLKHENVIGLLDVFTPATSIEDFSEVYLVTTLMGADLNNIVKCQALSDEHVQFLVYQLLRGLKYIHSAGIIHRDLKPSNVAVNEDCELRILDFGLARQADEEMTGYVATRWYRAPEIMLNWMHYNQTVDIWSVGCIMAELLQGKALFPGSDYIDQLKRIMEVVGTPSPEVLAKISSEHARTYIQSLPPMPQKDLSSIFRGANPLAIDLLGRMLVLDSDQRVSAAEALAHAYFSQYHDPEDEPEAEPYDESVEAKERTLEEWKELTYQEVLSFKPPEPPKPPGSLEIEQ
T1 sequence (O15264 whole entry, looked up, chain 4 of 4): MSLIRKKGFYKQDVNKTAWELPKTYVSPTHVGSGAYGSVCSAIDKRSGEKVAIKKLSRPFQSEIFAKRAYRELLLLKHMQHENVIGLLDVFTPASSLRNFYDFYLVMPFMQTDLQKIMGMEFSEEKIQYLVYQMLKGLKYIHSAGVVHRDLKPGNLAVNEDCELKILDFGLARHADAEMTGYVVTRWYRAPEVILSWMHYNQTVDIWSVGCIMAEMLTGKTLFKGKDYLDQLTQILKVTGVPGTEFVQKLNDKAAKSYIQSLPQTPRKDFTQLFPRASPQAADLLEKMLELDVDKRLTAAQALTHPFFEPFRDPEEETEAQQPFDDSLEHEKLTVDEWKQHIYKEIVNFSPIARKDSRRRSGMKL

`CCCCCCCCCCCCCCCC(CCCCCCCCCCCCCCC)NCCCNCCCNCCCCNCCCN`: in [1], the IC50 was determined as 2.7 µM. This lies in the single-digit micromolar range.

`CCCCCCCCCCCCCCC/C=C(/CCCCCCCCCCCCCC)CNCCCNCCCNCCCCNCCCNCCCNC/C(=C\CCCCCCCCCCCCCCC)CCCCCCCCCCCCCC` came in with an IC50 in data set [1] of 22 µM.

With POLYMYXIN B [listing 1 of 2 here], the result in data set [2] and in data set [6] was inactive. In data set [3], this compound returned an ED50 of 1.22 µM. In data set [4], the outcome was Active. The Activity result in data set [5] was “Dose-dependent effect”.

In the case of `CCCCCCCCCCCCCCCC(CCCCCCCCCCCCCCC)NCCCNCCCNCCCCNCCCNCCCNC(CCCCCCCCCCCCCCC)CCCCCCCCCCCCCCC`, the concentration for half-maximal inhibition (IC50) in data set [1] worked out at 21 µM.

On to `CCCCCCCCCCCCCCC/C=C(/CCCCCCCCCCCCCC)CNCCCNCCCNCCCCNCCCN`, for which the 50% inhibitory concentration (IC50) in data set [7] (Homo sapiens, Blood) was determined as 3.85 µM; in data set [1] it was 2.9 µM; in data set [10] (Homo sapiens, Blood), 3.08 µM; in data set [14] (Mus musculus, J774.A1), 2.22 µM; in data set [15] (Homo sapiens, Blood), 4 µM. Moreover, the Activity entry in data set [8] was “Non-toxic”; in [9], “Dose-dependent effect”; in data set [11], “Dose-dependent effect”; in [12], “Dose-dependent effect”; in [5], “Dose-dependent effect”. Also, the result in data set [2], in data set [13] and in [6] was inactive. Moreover, the ED50 in data set [3] was 3.14 µM. For the same compound, the outcome in data set [4] and in data set [16] was Active.

Take POLYMYXIN B [listing 2 of 2 here]: the concentration for half-maximal inhibition (IC50) was found to be 14.2 µM in [7], 16.4 µM in [10], 1.79 µM in [14] (j774.a1) and 11 µM in [15].

Turning to `CCCCCCCCCCCCCCCCN(CCCCCCCCCCCCCCCC)CCCNCCCNCCCCNCCCN`, the half-inhibitory concentration (IC50) in data set [1] was determined as 2.7 µM.

Consider `CCCCCCCCCCCCCCCCC(CCCCCCCCCCCCCC)CNCCCNCCCNCCCCNCCCN` (stereo not given), for which half-maximal inhibition in data set [1] (IC50) was put at 2.6 µM.

In general, IC50 refers to the concentration at which inhibition is half-maximal. Higher therefore signals weaker potency in that assay.
